# According to ChEMBL document CHEMBL3414433, “Discovery and profiling of a selective and efficacious Syk inhibitor” (J Med Chem, 2015):
# Experiments:
# [1] = molecular target: Voltage-gated inwardly rectifying potassium channel KCNH2 (Homo sapiens, UniProt Q12809); assay: Inhibition of human ERG expressed in CHO cells by automated Qpatch clamp assay; assay type: cell-based
# [2] = molecular target: T1, Tyrosine-protein kinase SYK (Homo sapiens, UniProt P43405); assay: Inhibition of Syk in anti-CD32 stimulated CD14+ human monocytes assessed as phospho-SLP76 level preincubated for 30 mins followed by anti-CD32 stimulation measured after 5 mins by flow cytometric analysis
# [3] = Oral bioavailability in Sprague-Dawley rat at 3 mg/kg administered as cassette dosing; assay type: ADME, organism-based; conditions: in vivo
# Summary of the method: (§1)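 Rats were dosed i.v. at 1 mg/kg in NMP/PEG200 (3:7) and p.o. at 3 mg/kg in CMC/water/Tween (0.5:99:0.5). PK parameters were derived from blood concentration–time curves for both routes.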
# Rattus norvegicus [4] = assay: Dose normalized AUC in Sprague-Dawley rat at 1 mg/kg, iv administered as cassette dosing; assay type: ADME, organism-based; set-up: dose 1 mg/kg, route intravenous; conditions: in vivo
# Summary of the method: (§2)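 Rat PK: i.v. 1 mg/kg in NMP/PEG200 (3:7); p.o. 3 mg/kg in CMC/water/Tween (0.5:99:0.5). Exposure values dose normalized.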
# Rattus norvegicus [5] = assay: Dose normalized AUC in Sprague-Dawley rat at 3 mg/kg, po administered as cassette dosing; assay type: ADME, organism-based; set-up: dose 3 mg/kg, route oral; conditions: in vivo; summary of the method: as §2
# Rattus norvegicus [6] = assay: Dose normalized Cmax in Sprague-Dawley rat at 1 mg/kg, iv and 3 mg/kg, po administered as cassette dosing; assay type: ADME, organism-based; conditions: in vivo; summary of the method: as §2
# [7] = Mean residence time in Sprague-Dawley rat at 1 mg/kg, iv and 3 mg/kg, po administered as cassette dosing; assay type: ADME, organism-based; conditions: in vivo; summary of the method: as §1
# [8] = Cytotoxicity against C57BL/6 mouse bone marrow cells assessed as growth inhibition preincubated for 4 days followed by [3H]-thymidine addition measured after 5 hrs by betaplate counting analysis; assay type: cell-based, Bone marrow cell
# [9] = Clearance in Sprague-Dawley rat at 1 mg/kg, iv and 3 mg/kg, po administered as cassette dosing; assay type: ADME, organism-based; conditions: in vivo; summary of the method: as §2
# [10] = molecular target: T1, Tyrosine-protein kinase SYK; assay: Inhibition of Syk in anti-igM stimulated human Ramos B cells assessed as phospho-BLNK level preincubated for 30 mins followed by anti-IgM stimulation measured after 15 mins by flow cytometric analysis; assay type: cell-based
# [11] = Volume of distribution at steady state in Sprague-Dawley rat at 1 mg/kg, iv and 3 mg/kg, po administered as cassette dosing; assay type: ADME, organism-based; conditions: in vivo, read-out: Vdss; summary of the method: as §1
# [12] = molecular target: T1, Tyrosine-protein kinase SYK
# [13] = Metabolic stability in dog hepatocytes assessed as compound remaining; assay type: ADME, cell-based, Canis lupus familiaris, Hepatocyte
# [14] = Metabolic stability in monkey hepatocytes assessed as compound remaining; assay type: ADME, cell-based, Macaca mulatta, Hepatocyte; conditions: rhesus monkey
# Hepatocyte [15] = assay: Metabolic stability in human hepatocytes assessed as compound remaining; assay type: ADME, cell-based
# Hepatocyte [16] = assay: Metabolic stability in rat hepatocytes assessed as compound remaining; assay type: ADME, cell-based
# hERG (KCNH2) [17] = molecular target: T2, hERG (KCNH2) (Homo sapiens, UniProt Q12809); assay: Inhibition of human ERG at 3 uM by manual patch clamp assay relative to control
# hERG (KCNH2) [18] = molecular target: T2, hERG (KCNH2); assay: Inhibition of human ERG at 10 uM by manual patch clamp assay relative to control
# [19] = Metabolic stability in monkey liver assessed as formation of 2-(7-(3-((1R,2S)-2-aminocyclohexylamino)-6-carbamoyl-1,2,4-triazin-5-ylamino)-3-oxo-3H-indol-2-ylamino)-3-mercaptopropanoic acid at 10 to 20 uM after 8 to 18 hrs; assay type: ADME, tissue-based, Macaca mulatta; conditions: rhesus monkey
# Summary of the method: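 Freshly excised monkey liver was cut into 230 μm slices from 8 mm cores. Four slices per vessel were preincubated 1 h at 37 °C in Williams medium E with 10% FBS, glucose, insulin, hydrocortisone, methionine, gentamycin and amphotericin B, under 75% O2/5% CO2/20% N2 with rotation. Compound was added at 10 or 20 μM (from 2 mM DMSO stock) for 8 or 18 h, then quenched with cold acetonitrile.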
# [20] = Mus musculus, C57BL/6, Bone marrow cell
# Sequence of Voltage-gated inwardly rectifying potassium channel KCNH2 (Q12809 whole entry): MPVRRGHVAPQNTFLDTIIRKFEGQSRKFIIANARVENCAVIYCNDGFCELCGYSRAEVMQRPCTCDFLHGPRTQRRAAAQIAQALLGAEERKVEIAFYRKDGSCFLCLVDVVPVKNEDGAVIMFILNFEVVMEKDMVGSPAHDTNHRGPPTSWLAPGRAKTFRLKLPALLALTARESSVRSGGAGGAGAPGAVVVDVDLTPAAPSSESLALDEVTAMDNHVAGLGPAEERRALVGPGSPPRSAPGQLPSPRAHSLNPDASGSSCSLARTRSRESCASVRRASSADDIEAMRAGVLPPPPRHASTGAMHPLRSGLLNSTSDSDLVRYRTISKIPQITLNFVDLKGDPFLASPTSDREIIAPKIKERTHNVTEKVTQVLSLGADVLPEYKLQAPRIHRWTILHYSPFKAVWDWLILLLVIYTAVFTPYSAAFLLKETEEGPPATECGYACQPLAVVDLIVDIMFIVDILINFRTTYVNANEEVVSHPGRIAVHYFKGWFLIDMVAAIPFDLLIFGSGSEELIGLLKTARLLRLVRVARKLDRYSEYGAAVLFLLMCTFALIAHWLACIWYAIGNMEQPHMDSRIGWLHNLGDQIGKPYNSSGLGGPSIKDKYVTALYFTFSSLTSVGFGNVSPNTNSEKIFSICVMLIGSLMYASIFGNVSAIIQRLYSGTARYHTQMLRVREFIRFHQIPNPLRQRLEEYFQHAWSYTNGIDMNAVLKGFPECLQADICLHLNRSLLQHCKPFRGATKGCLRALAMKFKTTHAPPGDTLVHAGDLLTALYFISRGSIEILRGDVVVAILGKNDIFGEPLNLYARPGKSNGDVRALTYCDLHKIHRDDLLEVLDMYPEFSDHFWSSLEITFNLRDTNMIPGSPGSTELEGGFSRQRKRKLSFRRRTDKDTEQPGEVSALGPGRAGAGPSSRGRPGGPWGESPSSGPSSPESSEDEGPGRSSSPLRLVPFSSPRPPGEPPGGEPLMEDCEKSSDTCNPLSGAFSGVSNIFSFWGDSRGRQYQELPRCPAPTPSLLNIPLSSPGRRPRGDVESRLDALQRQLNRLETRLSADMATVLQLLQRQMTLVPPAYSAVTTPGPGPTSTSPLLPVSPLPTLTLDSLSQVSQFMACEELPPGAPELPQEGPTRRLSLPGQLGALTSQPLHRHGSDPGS
# T2 sequence (Q12809 whole entry): as above
IC50 [2] [µM],IC50 [10] [µM],IC50 [12] [µM],Compound,IC50 [1] [µM],"IC50 [8, 20] [µM]",other results
–,0.438,0.165,NC(=O)c1ccc(N[C@@H]2CCCC[C@@H]2N)nc1Nc1cccc2cc[nH]c12,> 30,> 10,–
–,–,–,N[C@H]1CCCC[C@H]1Nc1cc2nc[nH]c(=O)c2c(Nc2cccc(-n3nccn3)c2)n1,–,0.249,–
–,–,–,c1cn2cc(-c3ccc4cn[nH]c4c3)nc(Nc3ccc(N4CCOCC4)cc3)c2n1 [ENTOSPLETINIB],–,–,IC50 ([8]; bone marrow cell): 0.582 µM
0.782,0.17,0.094,NC(=O)c1cnc(N[C@@H]2CCCC[C@@H]2N)nc1Nc1cccc2cc[nH]c12,> 30,> 10,–
–,–,–,NC(=O)c1cnc(N[C@@H]2CCCC[C@@H]2N)nc1Nc1cccc(-n2nccn2)c1,–,5.85,–
–,–,–,N[C@H]1COCC[C@H]1Nc1cc2cc[nH]c(=O)c2c(Nc2cccc3cc[nH]c23)n1,–,3.52,–
–,–,–,NC(=O)c1cnc(N[C@@H]2CCCC[C@@H]2NC(=O)OCc2ccccc2)nc1Nc1cccc2cc[nH]c12,–,–,Stability [13]: 8.4%; Stability [14]: 13%; Stability (Hepatocyte [15]): 2.1%; Stability (Hepatocyte [16]): 2.6%
0.302,0.03,0.005,NC(=O)c1ncc(N[C@@H]2CCCC[C@@H]2N)nc1Nc1cccc2cc[nH]c12,8.1,5.27,bioavailability [3]: 95%; inhibition at 3 µM (hERG (KCNH2) [17]): 13%; AUC/dose (Rattus norvegicus [4]): 1610 nM·h; AUC/dose (Rattus norvegicus [5]): 1523 nM·h; Cmax/dose (Rattus norvegicus [6]): 0.108 µM; inhibition at 10 µM (hERG (KCNH2) [18]): 50%; MRT [7]: 7.2 h; clearance [9]: 1.68 L/h/kg; Vd [11]: 12.3 L/kg
–,–,–,NC(=O)c1nnc(N[C@@H]2CCCC[C@@H]2N)nc1Nc1cccc(-n2nccn2)c1,3.7,0.811,–
–,–,–,NC(=O)c1nnc(N[C@@H]2CCCC[C@@H]2N)nc1Nc1cccc2c1N=C(NC(CS)C(=O)O)C2=O (stereo partly drawn),–,–,Drug metabolism [19]: 0.9 µg
–,0.445,0.019,NC(=O)c1ccc(N[C@@H]2CCCC[C@@H]2N)nc1Nc1cccc(-n2nccn2)c1,–,2.6,–
1.79,0.069,0.001,NC(=O)c1ncc(N[C@@H]2CCCC[C@@H]2N)nc1Nc1cccc(-n2nccn2)c1,10,2.11,–

Compound,IC50 [2] [µM],IC50 [10] [µM],IC50 [12] [µM],IC50 [1] [µM],"IC50 [8, 20] [µM]",other results
NC(=O)c1nnc(N[C@@H]2CCCC[C@@H]2N)nc1Nc1cccc2[nH]ccc12,0.177,0.014,–,3.7,5.27,bioavailability [3]: 4%; AUC/dose (Rattus norvegicus [4]): 522 nM·h; AUC/dose (Rattus norvegicus [5]): 19 nM·h; Cmax/dose (Rattus norvegicus [6]): 0.004 µM; MRT [7]: 2.1 h; clearance [9]: 4.98 L/h/kg; Vd [11]: 10.3 L/kg
